Assay results as given in ChEMBL document CHEMBL1138474, “Modulation of the transient receptor potential vanilloid channel TRPV4 by 4alpha-phorbol esters: a structure-activity study” (J Med Chem, 2009).
Calls of active or inactive are those of the source. The calls are words filed in the database; no cut-off is given here.

How the values were obtained:
[1] = target: Transient receptor potential cation channel subfamily V member 4 (Mus musculus) (UniProt Q9EPK8); assay: (§1) Activation of mouse wild type TRPV4 expressed in HEK293 cells assessed as increase in intracellular calcium concentration; format: cell-based
Outline: (§2)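 mTRPV4 (wild type or the Y556A, S557A or W586A TM3-4 mutant) in pCAGGS/Ires-GFP was transiently transfected into HEK293 cells and incubated overnight. GFP-positive cells on poly-L-lysine coverslips were loaded with 4 µM Fura-2 AM for 30 min at 37 °C and perfused with Krebs solution (1.5 mM CaCl2, pH 7.4). The 340/380 nm ratio (510 nm emission) gave ∆Fura-2 ratio. EC50 came from a Hill fit, >15 cells, three transfections.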

[2] = target: Transient receptor potential cation channel subfamily V member 4 (Mus musculus, UniProt Q9EPK8); assay: as §1; format: cell-based; outline: as §2
[3] = target: Transient receptor potential cation channel subfamily V member 4 (Mus musculus, UniProt Q9EPK8, Y556A); assay: Activation of mouse TRPV4 Y556A mutant expressed in HEK293 cells assessed as increase in intracellular calcium concentration; format: cell-based; outline: as §2
[4] = target: Transient receptor potential cation channel subfamily V member 4 (Mus musculus, UniProt Q9EPK8, S557A); assay: Activation of mouse TRPV4 S557A mutant expressed in HEK293 cells assessed as increase in intracellular calcium concentration; format: cell-based; outline: as §2
[5] = target: Transient receptor potential cation channel subfamily V member 4 (Mus musculus, UniProt Q9EPK8, W586A); assay: Activation of mouse TRPV4 W586A mutant expressed in HEK293 cells assessed as increase in intracellular calcium concentration; format: cell-based; outline: as §2
HEK293 [6] = assay: Effect on intracellular calcium level in non transfected HEK293 cells; format: functional, cell-based; conditions: Homo sapiens
Outline: (§3)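 GFP-negative cells from the same coverslips as the mTRPV4-transfected HEK293 cells served as untransfected controls. Cells were loaded with 4 µM Fura-2 AM for 30 min at 37 °C and perfused with Krebs solution (pH 7.4). ∆Fura-2 ratio was taken as (Rt−Rt0)/Rt0 from 340/380 nm excitation, with background subtracted.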

[7] = target: Transient receptor potential cation channel subfamily V member 4 (Mus musculus) (UniProt Q9EPK8); assay: Activation of mouse wild type TRPV4 expressed in HEK293 cells assessed as increase in intracellular calcium concentration at 1 uM in presence of TRP antagonist ruthenium red; format: functional, cell-based
Outline: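 Single-cell fura-2 imaging was done on GFP-positive HEK293 cells transiently expressing mTRPV4, perfused with Krebs buffer (1.5 mM CaCl2, pH 7.4). Agonist at 1 µM was applied in the bath, and ruthenium red 1 µM was added to the extracellular solution as indicated. The read-out was the 340/380 nm ratio change. Three independent experiments were run.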

[8] = target: Transient receptor potential cation channel subfamily V member 4 (Mus musculus) (UniProt Q9EPK8); assay: Activation of mouse wild type TRPV4 expressed in HEK293 cells assessed as outward-inward rectifying current density at 500 nM at a holding potential of 100 mV by whole cell patch-clamp assay in presence of calcium; format: cell-based
Outline: (§4)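 Whole-cell patch clamp was run on mTRPV4-transfected HEK293 cells using ramps from -100 to +100 mV. Bath (mM): 150 NaCl, 6 CsCl, 1 MgCl2, 5 CaCl2, 10 glucose, 10 HEPES, pH 7.4. Pipette (mM): 20 CsCl, 100 aspartate, 1 MgCl2, 10 HEPES, 4 Na-ATP, 10 BAPTA, free Ca2+ buffered to 200 nM, pH 7.4. Agonist was added to the bath. Five cells, >2 transfections.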

[9] = target: Transient receptor potential cation channel subfamily V member 4 (Mus musculus) (UniProt Q9EPK8); assay: Activation of mouse wild type TRPV4 expressed in HEK293 cells assessed as outward-inward rectifying current density at 500 nM at a holding potential of 100 mV by whole cell patch-clamp assay in absence of calcium; format: cell-based
Outline: as §4, with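 “mV. CaCl2 was omitted from both solutions.” for “mV.”, “MgCl2,” for “MgCl2, 5 CaCl2,”, “BAPTA,” for “BAPTA, free Ca2+ buffered to 200 nM,”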

HEK293 [10] = assay: Effect on intracellular calcium level in non transfected HEK293 cells assessed as increase in fura-2 ratio; format: functional, cell-based; conditions: Homo sapiens; outline: as §3
[11] = target: Transient receptor potential cation channel subfamily V member 4 (Mus musculus) (UniProt Q9EPK8); assay: Activation of mouse wild type TRPV4 expressed in HEK293 cells assessed as increase in intracellular calcium concentration at 0.1 uM; format: cell-based
HEK293 [12] = assay: Effect on intracellular calcium level in non transfected HEK293 cells at >10 uM; format: functional, cell-based; conditions: Homo sapiens
Outline: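 GFP-negative (untransfected) HEK293 cells from the same coverslips were imaged by fura-2 ratio. Compound was applied at concentrations above 10 µM.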

[13] = target: Transient receptor potential cation channel subfamily V member 1 (Homo sapiens) (UniProt Q8NER1); assay: Activation of TRPV1 expressed in HEK293 cells assessed as increase in intracellular calcium concentration; format: cell-based
Outline: (§5)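 HEK293 cells grown in DMEM with 10% human serum at 37 °C/10% CO2 and transfected with the TRPV channel. Cells were loaded with 4 µM Fura-2 AM for 30 min at 37 °C and perfused with Krebs buffer (1.5 mM CaCl2, pH 7.4). Read-out is single-cell 340/380 nm fura-2 ratio imaging against nontransfected cells.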

[14] = target: T1, Transient receptor potential cation channel subfamily V member 2 (Homo sapiens) (UniProt Q9Y5S1); assay: Activation of TRPV2 expressed in HEK293 cells assessed as increase in intracellular calcium concentration; format: cell-based; outline: as §5
T1 sequence (whole entry): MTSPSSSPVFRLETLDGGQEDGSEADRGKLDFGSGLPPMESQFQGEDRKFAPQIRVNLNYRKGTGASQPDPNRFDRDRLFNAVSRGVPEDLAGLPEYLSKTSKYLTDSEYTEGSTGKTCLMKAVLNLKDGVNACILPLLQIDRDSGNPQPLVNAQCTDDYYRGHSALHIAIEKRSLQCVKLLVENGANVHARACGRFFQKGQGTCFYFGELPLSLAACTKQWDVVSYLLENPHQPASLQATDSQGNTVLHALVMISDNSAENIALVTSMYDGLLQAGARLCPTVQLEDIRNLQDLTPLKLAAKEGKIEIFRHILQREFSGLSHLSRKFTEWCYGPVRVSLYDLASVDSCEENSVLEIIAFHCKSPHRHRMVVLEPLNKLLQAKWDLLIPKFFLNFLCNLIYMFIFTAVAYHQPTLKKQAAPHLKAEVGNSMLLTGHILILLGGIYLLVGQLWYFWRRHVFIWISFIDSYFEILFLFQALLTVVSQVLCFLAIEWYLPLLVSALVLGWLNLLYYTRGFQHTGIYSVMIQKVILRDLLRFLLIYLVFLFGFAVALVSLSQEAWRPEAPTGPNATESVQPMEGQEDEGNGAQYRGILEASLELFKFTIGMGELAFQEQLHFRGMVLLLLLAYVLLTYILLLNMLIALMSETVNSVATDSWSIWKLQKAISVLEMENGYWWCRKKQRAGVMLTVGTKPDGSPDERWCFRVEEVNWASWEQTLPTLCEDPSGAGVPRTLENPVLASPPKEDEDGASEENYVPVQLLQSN

[15] = target: T2, Transient receptor potential cation channel subfamily V member 3 (Homo sapiens) (UniProt Q8NET8); assay: Activation of TRPV3 expressed in HEK293 cells assessed as increase in intracellular calcium concentration; format: cell-based; outline: as §5
T2 sequence (whole entry): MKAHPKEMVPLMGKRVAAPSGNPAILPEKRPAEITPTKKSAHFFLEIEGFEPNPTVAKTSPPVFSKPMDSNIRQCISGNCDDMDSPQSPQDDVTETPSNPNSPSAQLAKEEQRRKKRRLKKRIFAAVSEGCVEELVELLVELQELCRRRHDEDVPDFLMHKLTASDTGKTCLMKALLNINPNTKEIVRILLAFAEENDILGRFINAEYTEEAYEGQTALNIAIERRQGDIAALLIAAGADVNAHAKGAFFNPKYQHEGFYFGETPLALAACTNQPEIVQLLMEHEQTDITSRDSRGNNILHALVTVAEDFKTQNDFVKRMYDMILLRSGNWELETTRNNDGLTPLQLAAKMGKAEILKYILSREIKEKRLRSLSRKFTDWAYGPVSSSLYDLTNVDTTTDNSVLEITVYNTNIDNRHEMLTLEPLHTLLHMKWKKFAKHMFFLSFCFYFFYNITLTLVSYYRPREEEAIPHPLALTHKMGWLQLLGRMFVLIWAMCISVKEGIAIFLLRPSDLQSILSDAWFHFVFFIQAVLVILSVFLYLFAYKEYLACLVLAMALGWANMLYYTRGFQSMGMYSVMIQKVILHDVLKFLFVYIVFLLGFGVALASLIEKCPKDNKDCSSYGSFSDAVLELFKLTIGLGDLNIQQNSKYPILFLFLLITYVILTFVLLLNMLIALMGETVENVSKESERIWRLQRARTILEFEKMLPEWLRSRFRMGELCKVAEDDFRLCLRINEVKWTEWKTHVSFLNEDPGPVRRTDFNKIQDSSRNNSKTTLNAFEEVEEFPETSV

[16] = target: Transient receptor potential cation channel subfamily V member 4 (Mus musculus) (UniProt Q9EPK8); assay: Agonist activity at mouse wild type TRPV4 expressed in HEK293 cells assessed as increase in intracellular calcium measured by fura-2 fluorescence ratio; format: functional, cell-based
Outline: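 Mouse TRPV4 (pCAGGS/Ires-GFP) transiently transfected into HEK293 cells, incubated overnight, then seeded on poly-L-lysine coverslips. GFP-positive cells loaded with 4 µM Fura-2 AM for 30 min at 37 °C and perfused with Krebs (pH 7.4). ΔFura-2 ratio taken as (Rt−R0)/R0 at the maximal response. EC50 from a Hill fit over >15 cells from three transfections, mean ± SEM.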

[17] = test system: Transient receptor potential cation channel subfamily V member 4 (Mus musculus), Q9EPK8 [Y556A]; assay: Agonist activity at mouse TRPV4 Y556A mutant expressed in HEK293 cells assessed as increase in intracellular calcium measured by fura-2 fluorescence ratio; format: functional, cell-based
Outline: (§6)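 HEK293 cells transiently transfected with W586A or Y556A mouse TRPV4 mutants alongside wild type. Dose-response by single-cell fura-2 Ca2+ imaging, read as ΔFura-2 ratio. More than 15 cells per point from three independent transfections. Hill fit used, significance set at p < 0.05.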

[18] = test system: Transient receptor potential cation channel subfamily V member 4 (Mus musculus), Q9EPK8 [W586A]; assay: Agonist activity at mouse TRPV4 W586A mutant expressed in HEK293 cells assessed as increase in intracellular calcium measured by fura-2 fluorescence ratio; format: functional, cell-based; outline: as §6
[19] = target: Transient receptor potential cation channel subfamily V member 4 (Mus musculus) (UniProt Q9EPK8); assay: Activation of mouse wild type TRPV4 expressed in HEK293 cells assessed as increase in intracellular calcium concentration at 500 nM
[20] = target: Transient receptor potential cation channel subfamily V member 4 (Mus musculus) (UniProt Q9EPK8); assay: Activation of mouse wild type TRPV4 expressed in HEK293 cells assessed as increase in intracellular calcium concentration at 500 nM in presence of TRP antagonist ruthenium red

Chain of Transient receptor potential cation channel subfamily V member 4 (Mus musculus, UniProt Q9EPK8, W586A) (Q9EPK8 whole entry W586A): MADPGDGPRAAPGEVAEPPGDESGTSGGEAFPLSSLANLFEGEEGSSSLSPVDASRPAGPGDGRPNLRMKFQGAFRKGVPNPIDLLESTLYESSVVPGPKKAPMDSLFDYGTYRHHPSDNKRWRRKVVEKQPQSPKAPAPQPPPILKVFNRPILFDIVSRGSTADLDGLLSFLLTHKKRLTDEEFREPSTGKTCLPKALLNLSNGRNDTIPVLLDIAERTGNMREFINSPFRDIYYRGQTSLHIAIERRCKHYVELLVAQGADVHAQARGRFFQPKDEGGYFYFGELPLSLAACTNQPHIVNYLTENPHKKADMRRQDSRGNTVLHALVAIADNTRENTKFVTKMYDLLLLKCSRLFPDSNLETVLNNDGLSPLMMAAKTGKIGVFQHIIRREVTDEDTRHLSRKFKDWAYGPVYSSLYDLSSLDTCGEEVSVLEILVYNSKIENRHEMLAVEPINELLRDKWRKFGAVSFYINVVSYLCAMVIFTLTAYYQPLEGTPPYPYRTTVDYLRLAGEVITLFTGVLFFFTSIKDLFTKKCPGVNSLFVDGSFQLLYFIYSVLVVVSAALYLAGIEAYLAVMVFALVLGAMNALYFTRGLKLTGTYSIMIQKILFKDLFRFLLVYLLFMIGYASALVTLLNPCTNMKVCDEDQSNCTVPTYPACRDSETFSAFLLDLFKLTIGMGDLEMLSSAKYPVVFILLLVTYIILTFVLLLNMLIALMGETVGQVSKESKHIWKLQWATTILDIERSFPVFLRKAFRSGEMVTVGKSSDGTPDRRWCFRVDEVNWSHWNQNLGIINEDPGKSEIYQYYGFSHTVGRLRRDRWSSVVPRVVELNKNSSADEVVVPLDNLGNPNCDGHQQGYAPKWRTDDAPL
Chain of Transient receptor potential cation channel subfamily V member 4 (Mus musculus) (Q9EPK8 whole entry, the tested form may be a part): as the sequence (Q9EPK8 whole entry W586A) above, with A586W counted along it
Chain of Transient receptor potential cation channel subfamily V member 4 (Mus musculus, UniProt Q9EPK8) (Q9EPK8 whole entry): as the sequence (Q9EPK8 whole entry W586A) above, with A586W counted along it
Chain of Transient receptor potential cation channel subfamily V member 4 (Mus musculus, UniProt Q9EPK8, S557A) (Q9EPK8 whole entry S557A): as the sequence (Q9EPK8 whole entry W586A) above, with S557A, A586W counted along it
Chain of Transient receptor potential cation channel subfamily V member 4 (Mus musculus, UniProt Q9EPK8, Y556A) (Q9EPK8 whole entry Y556A): as the sequence (Q9EPK8 whole entry W586A) above, with Y556A, A586W counted along it
Chain of Transient receptor potential cation channel subfamily V member 4 (Mus musculus), Q9EPK8 [W586A] (Q9EPK8 whole entry W586A): as the sequence (Q9EPK8 whole entry W586A) above
Chain of Transient receptor potential cation channel subfamily V member 4 (Mus musculus), Q9EPK8 [Y556A] (Q9EPK8 whole entry Y556A): as the sequence (Q9EPK8 whole entry W586A) above, with Y556A, A586W counted along it
Chain of Transient receptor potential cation channel subfamily V member 1 (Homo sapiens) (Q8NER1 whole entry, the tested form may be a part): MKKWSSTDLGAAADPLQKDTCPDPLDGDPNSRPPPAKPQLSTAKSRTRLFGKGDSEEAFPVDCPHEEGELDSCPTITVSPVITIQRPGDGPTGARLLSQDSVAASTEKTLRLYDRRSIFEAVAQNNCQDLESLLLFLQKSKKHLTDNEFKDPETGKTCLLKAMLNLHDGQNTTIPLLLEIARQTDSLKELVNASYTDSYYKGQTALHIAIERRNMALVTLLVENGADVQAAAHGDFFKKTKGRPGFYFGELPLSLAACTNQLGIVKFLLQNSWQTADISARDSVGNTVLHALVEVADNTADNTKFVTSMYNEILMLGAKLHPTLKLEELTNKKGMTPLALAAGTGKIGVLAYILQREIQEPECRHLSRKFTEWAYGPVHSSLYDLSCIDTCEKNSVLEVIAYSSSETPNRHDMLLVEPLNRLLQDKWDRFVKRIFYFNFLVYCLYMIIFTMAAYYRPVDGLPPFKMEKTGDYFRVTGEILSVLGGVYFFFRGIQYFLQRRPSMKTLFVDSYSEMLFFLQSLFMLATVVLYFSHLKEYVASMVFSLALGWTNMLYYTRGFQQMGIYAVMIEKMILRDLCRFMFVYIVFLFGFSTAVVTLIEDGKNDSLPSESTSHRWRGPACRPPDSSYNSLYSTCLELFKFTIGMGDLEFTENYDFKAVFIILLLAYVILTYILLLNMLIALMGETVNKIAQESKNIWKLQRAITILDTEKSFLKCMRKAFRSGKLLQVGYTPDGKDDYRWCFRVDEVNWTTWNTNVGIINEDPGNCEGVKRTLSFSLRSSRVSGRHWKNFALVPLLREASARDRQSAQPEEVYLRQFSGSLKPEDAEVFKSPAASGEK

Row | SMILES | EC50 [2] [µM] | EC50 [3] [µM] | EC50 [4] [µM] | EC50 [5] [µM] | also measured
1 | CCCCCC(=O)O[C@@H]1[C@@H](C)[C@@]2(O)[C@@H](C=C(CO)C[C@@]3(O)C(=O)C(C)=C[C@@H]23)[C@@H]2C(C)(C)[C@]12OC(=O)CCCCC | 0.07 | 2.79 | 0.36 | 2.84 | Activity [1]: Dose-dependent effect; Activity (HEK293 [6]): inactive; Activity [7]: inactive; Activity [8]: 354; Activity [9]: 806
2 | CCCCCCCCC(=O)O[C@@H]1[C@@H](C)[C@@]2(O)[C@@H](C=C(CO)C[C@@]3(O)C(=O)C(C)=C[C@@H]23)[C@@H]2C(C)(C)[C@]12OC(=O)CCCCCCCC | > 50 |  |  |  | 
3 | CCCCCCCC(=O)O[C@@H]1[C@@H](C)[C@@]2(O)[C@@H](C=C(CO)C[C@@]3(O)C(=O)C(C)=C[C@@H]23)[C@@H]2C(C)(C)[C@]12OC(=O)CCCCCCC | > 50 |  |  |  | 
4 | CCCCCCCCCC(=O)O[C@@]12[C@H](O)[C@@H](C)[C@@]3(O)[C@@H](C=C(CO)C[C@@]4(O)C(=O)C(C)=C[C@@H]34)[C@@H]1C2(C)C | 0.45 |  |  |  | Activity (HEK293 [10]): Active
5 | CCCCCCCCCCCCCC(=O)O[C@@H]1[C@@H](C)[C@@]2(O)[C@@H](C=C(CO)C[C@@]3(O)C(=O)C(C)=C[C@@H]23)[C@@H]2C(C)(C)[C@]12OC(=O)CCCCCCCCCCCCC | 2.83 |  |  |  | 
6 | CCCCCCCCCC(=O)O[C@@H]1[C@@H](C)[C@@]2(O)[C@@H](C=C(CO)C[C@@]3(O)C(=O)C(C)=C[C@@H]23)[C@@H]2C(C)(C)[C@]12OC(=O)CCCCCCCCC | 0.37 | 6.3 | 0.32 | > 6 | Activity (HEK293 [10]): Active
7 | CCCCCCCCCC(=O)O[C@@H]1[C@@H](C)[C@]2(O)[C@@H]3C=C(C)C(=O)[C@@H]3CC(CO)=C[C@H]2[C@@H]2C(C)(C)[C@]12OC(=O)CCCCCCCCC | > 50 |  |  |  | 
8 | CCCC(=O)O[C@@H]1[C@@H](C)[C@@]2(O)[C@@H](C=C(CO)C[C@]3(O)C(=O)C(C)=C[C@@H]23)[C@@H]2C(C)(C)[C@]12OC(=O)CCC | 22.5 |  |  |  | 
9 | CC(=O)O[C@@H]1[C@@H](C)[C@@]2(O)[C@@H](C=C(CO)C[C@@]3(O)C(=O)C(C)=C[C@@H]23)[C@@H]2C(C)(C)[C@]12OC(C)=O | > 50 |  |  |  | 
10 | CCCCCCCCCC(=O)O[C@@H]1[C@@H](C)[C@]2(O)[C@@H]3C4C([C@H]2[C@@H]2C(C)(C)[C@]12OC(=O)CCCCCCCCC)C1(CO)C[C@H]3C(=O)C41C (stereo partly drawn) | 0.175 | 9.36 | 0.24 | 3.64 | Activity [11]: Active; Activity (HEK293 [12]): Active; Activity [13]: inactive; Activity [14]: inactive; Activity [15]: inactive; Activity [8]: 505; Activity [9]: 635; Activity [16]: Active; Activity [17]: Active; Activity [18]: Active; Activity [19]: Active; Activity [20]: inactive
